Data from ChEMBL document CHEMBL3124905, “Isothiocoumarin-3-carboxylic acid derivatives: synthesis, anticancer and antitrypanosomal activity evaluation” (Eur J Med Chem, 2014).

What was measured:
Assay type in all cases: functional
786-0 = assay: Growth inhibition of human 786-0 cells after 48 hrs by SRB assay; conditions: 786-0, 48 h
Summary of the method: (§1)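 NCI five-dose assay against the ~60-cell-line panel (nine cancer types). Tenfold dilutions from 10−4 to 10−8 M were used with continuous 48-h exposure and SRB absorbance readout. Percent growth was computed from time-zero, control and treated absorbances. GI50 is the concentration giving 50% lower net protein increase than controls. Values not reached are reported as beyond the tested range.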

A549 = assay: Growth inhibition of human A549/ATCC cells after 48 hrs by SRB assay; conditions: A549, 48 h; summary of the method: as §1
[1] = Growth inhibition of human […] cells after 48 hrs by SRB assay; summary of the method: as §1
[2] = Growth inhibition of human HCC2998 cells after 48 hrs by SRB assay; conditions: HCC 2998, 48 h; summary of the method: as §1
TK-10 = assay: Growth inhibition of human TK10 cells after 48 hrs by SRB assay; conditions: TK-10, 48 h
Summary of the method: (§2)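 NCI ~60-cell-line five-dose screen. Cells were preincubated 24-48 h, then given compound at 10-fold dilutions from 10^-4 to 10^-8 M with 48 h continuous exposure. SRB protein stain was read by absorbance at time zero, in untreated control and with drug. GI50 was derived from [(Ti-Tz)/(C-Tz)]x100=50, TGI from Ti=Tz, and LC50 from [(Ti-Tz)/Tz]x100=-50.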

NCI-H522 = assay: Growth inhibition of human NCI-H522 cells after 48 hrs by SRB assay; conditions: NCI-H522, 48 h; summary of the method: as §1
UACC-62 = assay: Growth inhibition of human UACC62 cells after 48 hrs by SRB assay; conditions: UACC-62, 48 h; summary of the method: as §2
[3] = Growth inhibition of human OVCAR5 cells after 48 hrs by SRB assay; conditions: OVCAR-5, 48 h; summary of the method: as §1
NCI/ADR-RES = assay: Growth inhibition of human NCI/ADR-RES cells after 48 hrs by SRB assay; summary of the method: as §1
[4] = Growth inhibition of human RXF393 cells after 48 hrs by SRB assay; conditions: RXF 393, 48 h; for TGI: read-out: pTGI (converted); summary of the method: as §1
SF-295 = assay: Growth inhibition of human SF295 cells after 48 hrs by SRB assay; conditions: SF-295, 48 h; summary of the method: as §1
ACHN = assay: Growth inhibition of human ACHN cells after 48 hrs by SRB assay; summary of the method: as §1
NCI-H460 = assay: Anticancer activity against human NCI-H460 cells assessed as cell growth at 100 uM after 48 hrs by SRB assay; conditions: NCI-H460, 48 h, read-out: Activity
Summary of the method: (§3)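 NCI one-dose primary screen on a three-line panel (breast MCF7, lung NCI-H460, CNS SF-268). Cells were inoculated and preincubated 24–48 h, then exposed to a single concentration of 10−4 M for 48 h. The endpoint was sulforhodamine B protein staining, and results are expressed as percent growth relative to untreated control cells. Negative values denote cytotoxicity.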

MCF7 = assay: Anticancer activity against human MCF7 cells assessed as cell growth at 100 uM after 48 hrs by SRB assay; conditions: MCF7, 48 h, read-out: Activity; summary of the method: as §3
HCT-116 = assay: Growth inhibition of human HCT116 cells after 48 hrs by SRB assay; conditions: HCT-116, 48 h; summary of the method: as §1
SF-268 = assay: Anticancer activity against human SF268 cells assessed as cell growth at 100 uM after 48 hrs by SRB assay; conditions: SF-268, 48 h, read-out: Activity; summary of the method: as §3
U-251 = assay: Growth inhibition of human U251 cells after 48 hrs by SRB assay; conditions: U-251, 48 h; summary of the method: as §2
OVCAR-8 = assay: Growth inhibition of human OVCAR8 cells after 48 hrs by SRB assay; conditions: OVCAR-8, 48 h; summary of the method: as §1
[5] = Growth inhibition of human HOP92 cells after 48 hrs by SRB assay; conditions: HOP-92, 48 h; summary of the method: as §1
[6] = Growth inhibition of human SNB cells after 48 hrs by SRB assay; summary of the method: as §1

Work on `COc1ccc2cc(C(=O)Nc3ccc(F)cc3)sc(=O)c2c1OC` yielded a GI50 (786-0) of 11.5 µM, a TGI (786-0; read-out: pTGI (converted)) of 41.7 µM and a GI50 (A549) of 18.6 µM. For the same molecule, the TGI (A549; read-out: pTGI) was > 100 µM, the GI50 [1] was 6.76 µM and the TGI ([1]; read-out: pTGI (converted)) was 22.9 µM. The GI50 [2] was 14.1 µM, the TGI ([2]; read-out: pTGI (converted)) was 49 µM and the GI50 (TK-10) was 15.1 µM. It also gave a TGI (TK-10; read-out: pTGI (converted)) of 33.1 µM, a GI50 (NCI-H522) of 18.2 µM and a TGI (NCI-H522; read-out: pTGI (converted)) of 70.8 µM. For the same molecule, the GI50 (UACC-62) was 19.5 µM, the TGI (UACC-62; read-out: pTGI (converted)) was 52.5 µM and the GI50 [3] was 18.6 µM. For the same molecule, the TGI ([3]; read-out: pTGI (converted)) was 61.7 µM, the GI50 (NCI/ADR-RES) was 12.6 µM and the TGI (NCI/ADR-RES; read-out: pTGI (converted)) was > 100 µM. For the same molecule, the GI50 [4] was 10.7 µM, the TGI [4] was 33.9 µM and the GI50 (SF-295) was 18.2 µM. It also gave a TGI (SF-295; read-out: pTGI (converted)) of 51.3 µM, a GI50 (ACHN) of 7.08 µM and a TGI (ACHN; read-out: pTGI (converted)) of 26.9 µM. For the same molecule, the growth at 100 µM (NCI-H460) was 11%, the growth at 100 µM (MCF7) was 55% and the GI50 (HCT-116) was 14.1 µM. For the same molecule, the TGI (HCT-116; read-out: pTGI (converted)) was 40.7 µM, the growth at 100 µM (SF-268) was 60% and the GI50 (U-251) was 5.5 µM. It also gave a TGI (U-251; read-out: pTGI (converted)) of 20.4 µM, a GI50 (OVCAR-8) of 12.3 µM and a TGI (OVCAR-8; read-out: pTGI (converted)) of 67.6 µM.

For `COc1ccc2cc(C(=O)OC(C)C)sc(=O)c2c1OC`, the GI50 [5] was 28.8 µM, the TGI ([5]; read-out: pTGI (converted)) was 85.1 µM and the GI50 [4] was 20 µM. It also gave a TGI [4] of 45.7 µM, a GI50 [6] of 23.4 µM and a TGI ([6]; read-out: pTGI (converted)) of 53.7 µM.
